Source: ChEMBL document CHEMBL2062417, “Biotinylated quercetin as an intrinsic photoaffinity proteomics probe for the identification of quercetin target proteins” (Bioorg Med Chem, 2011)
Calls of active or inactive are those of the source. No cut-off for these calls is given here.

How the values were obtained:
Casein kinase II = Casein kinase II (Homo sapiens, UniProt P19784+P67870+P68400); test: Inhibition of CK2 using RRRADDSDDDDD as substrate after 30 mins by PKLight assay; assay type: protein-complex assay
[1] = biological target: T1, Splicing factor 3B subunit 3 (Homo sapiens) (UniProt Q15393); test: Binding affinity to SF3B3 in human Jurkat cells at 150 uM followed by UV irradiation for 30 mins with Wood's glass filtered medium pressure mercury arc light after cell lysis measured after denaturing wash by SDS-PAGE based pull down assay
T1 sequence (whole entry): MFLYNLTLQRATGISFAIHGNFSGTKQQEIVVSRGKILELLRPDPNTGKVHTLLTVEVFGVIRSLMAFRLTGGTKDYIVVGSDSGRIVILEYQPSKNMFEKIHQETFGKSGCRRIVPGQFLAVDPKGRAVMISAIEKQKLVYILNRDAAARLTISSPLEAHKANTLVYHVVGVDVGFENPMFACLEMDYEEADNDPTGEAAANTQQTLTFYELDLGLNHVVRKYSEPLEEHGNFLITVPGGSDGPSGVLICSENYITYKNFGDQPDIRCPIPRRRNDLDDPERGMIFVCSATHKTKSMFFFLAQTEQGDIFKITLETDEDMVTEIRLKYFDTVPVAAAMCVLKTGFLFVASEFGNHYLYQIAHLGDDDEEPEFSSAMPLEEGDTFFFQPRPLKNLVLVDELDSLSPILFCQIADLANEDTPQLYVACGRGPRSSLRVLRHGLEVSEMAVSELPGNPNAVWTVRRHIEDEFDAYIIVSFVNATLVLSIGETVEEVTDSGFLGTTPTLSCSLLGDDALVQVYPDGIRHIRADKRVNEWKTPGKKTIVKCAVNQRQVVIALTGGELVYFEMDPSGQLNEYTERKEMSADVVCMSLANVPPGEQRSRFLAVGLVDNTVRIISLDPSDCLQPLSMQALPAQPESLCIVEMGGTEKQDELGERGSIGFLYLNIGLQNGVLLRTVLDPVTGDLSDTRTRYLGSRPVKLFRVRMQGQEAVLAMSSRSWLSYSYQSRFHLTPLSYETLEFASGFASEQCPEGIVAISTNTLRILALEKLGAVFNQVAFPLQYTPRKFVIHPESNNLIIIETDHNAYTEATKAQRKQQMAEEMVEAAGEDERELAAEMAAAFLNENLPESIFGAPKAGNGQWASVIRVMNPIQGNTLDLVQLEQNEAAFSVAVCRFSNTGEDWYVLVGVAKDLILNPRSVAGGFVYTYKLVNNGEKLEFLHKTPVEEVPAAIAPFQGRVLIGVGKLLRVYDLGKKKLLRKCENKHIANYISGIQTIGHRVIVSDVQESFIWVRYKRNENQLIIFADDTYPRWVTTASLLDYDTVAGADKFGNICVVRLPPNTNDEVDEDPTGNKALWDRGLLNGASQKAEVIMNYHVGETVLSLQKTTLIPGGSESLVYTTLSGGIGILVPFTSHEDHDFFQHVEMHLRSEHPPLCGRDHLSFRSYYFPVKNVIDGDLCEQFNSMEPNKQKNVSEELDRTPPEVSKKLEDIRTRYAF
Outline: (§1)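 Jurkat cells were grown in RPMI with 10% FBS (about 15×10^6 cells) and treated 2 h with 150 μM BioQ in 3% aqueous DMSO. They were heat-shocked at 43 °C for 30 min, recovered 1 h at 37 °C, and UV-irradiated (320–400 nm, peak 365 nm, 30 min, 4 °C) before or after sonication lysis. Streptavidin-agarose capture ran 1 h. Beads were washed ≥3× with lysis buffer or 2% SDS Tris pH 7.4, boiled, run on 12% SDS-PAGE and silver-stained.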

[2] = biological target: Heat shock-related 70 kDa protein 2 (Homo sapiens) (UniProt P54652); test: Binding affinity to HSPA2 in human Jurkat cells at 150 uM followed by UV irradiation for 30 mins with Wood's glass filtered medium pressure mercury arc light after cell lysis measured after denaturing wash by SDS-PAGE based pull down assay; outline: as §1
[3] = biological target: ATP synthase F(1) complex subunit alpha, mitochondrial (Homo sapiens) (UniProt P25705); test: Binding affinity to ATP5A1 in human Jurkat cells at 150 uM followed by UV irradiation for 30 mins with Wood's glass filtered medium pressure mercury arc light after cell lysis measured after denaturing wash by SDS-PAGE based pull down assay; outline: as §1
[4] = biological target: Eukaryotic translation initiation factor 3 subunit F (Homo sapiens) (UniProt O00303); test: Binding affinity to EIF3F in human Jurkat cells at 150 uM followed by UV irradiation for 30 mins with Wood's glass filtered medium pressure mercury arc light after cell lysis measured after denaturing wash by SDS-PAGE based pull down assay; outline: as §1
[5] = biological target: Actin, cytoplasmic 1 (Homo sapiens) (UniProt P60709); test: Binding affinity to ACTB in human Jurkat cells at 150 uM followed by UV irradiation for 30 mins with Wood's glass filtered medium pressure mercury arc light after cell lysis measured after denaturing wash by SDS-PAGE based pull down assay; outline: as §1
[6] = biological target: Heat shock protein HSP 90-alpha (Homo sapiens) (UniProt P07900); test: Binding affinity to HSP90AA1 in human Jurkat cells at 150 uM followed by UV irradiation for 30 mins with Wood's glass filtered medium pressure mercury arc light prior to cell lysis measured after denaturing wash by SDS-PAGE based pull down assay; outline: as §1
[7] = biological target: ATP synthase F(1) complex subunit beta, mitochondrial (Homo sapiens) (UniProt P06576); test: Binding affinity to ATP5B in human Jurkat cells at 150 uM followed by UV irradiation for 30 mins with Wood's glass filtered medium pressure mercury arc light prior to cell lysis measured after denaturing wash by SDS-PAGE based pull down assay; outline: as §1
[8] = biological target: Eukaryotic translation initiation factor 3 subunit F (Homo sapiens) (UniProt O00303); test: Binding affinity to EIF3F in human Jurkat cells at 150 uM followed by UV irradiation for 30 mins with Wood's glass filtered medium pressure mercury arc light prior to cell lysis measured after denaturing wash by SDS-PAGE based pull down assay; outline: as §1
[9] = biological target: Actin, cytoplasmic 1 (Homo sapiens) (UniProt P60709); test: Binding affinity to ACTB in human Jurkat cells at 150 uM followed by UV irradiation for 30 mins with Wood's glass filtered medium pressure mercury arc light prior to cell lysis measured after denaturing wash by SDS-PAGE based pull down assay; outline: as §1
[10] = biological target: Heat shock protein HSP 90-alpha (Homo sapiens) (UniProt P07900); test: Binding affinity to HSP90AA1 in human Jurkat cells at 150 uM followed by UV irradiation for 30 mins with Wood's glass filtered medium pressure mercury arc light prior to cell lysis measured after denaturing wash by LC-MS/MS based pull down assay
Outline: (§2)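 Silver-stained bands from cells irradiated before lysis were excised, destained, reduced with 10 mM DTT, alkylated with 50 mM iodoacetamide and digested with trypsin overnight. Peptides were extracted in 1% TFA/50% acetonitrile. Nano-C18 LC used a 2–50% acetonitrile gradient with 0.1% formic acid over 50 min at 260 nL/min, followed by MS/MS identification.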

[11] = biological target: RuvB-like 2 (Homo sapiens) (UniProt Q9Y230); test: Binding affinity to RUVBL2 in human Jurkat cells at 150 uM followed by UV irradiation for 30 mins with Wood's glass filtered medium pressure mercury arc light prior to cell lysis measured after denaturing wash by LC-MS/MS based pull down assay; outline: as §2
[12] = biological target: ATP synthase F(1) complex subunit alpha, mitochondrial (Homo sapiens) (UniProt P25705); test: Binding affinity to ATP5A1 in human Jurkat cells at 150 uM followed by UV irradiation for 30 mins with Wood's glass filtered medium pressure mercury arc light prior to cell lysis measured after denaturing wash by LC-MS/MS based pull down assay; outline: as §2

Eukaryotic translation initiation factor 3 subunit F (Homo sapiens), sequence (O00303 whole entry): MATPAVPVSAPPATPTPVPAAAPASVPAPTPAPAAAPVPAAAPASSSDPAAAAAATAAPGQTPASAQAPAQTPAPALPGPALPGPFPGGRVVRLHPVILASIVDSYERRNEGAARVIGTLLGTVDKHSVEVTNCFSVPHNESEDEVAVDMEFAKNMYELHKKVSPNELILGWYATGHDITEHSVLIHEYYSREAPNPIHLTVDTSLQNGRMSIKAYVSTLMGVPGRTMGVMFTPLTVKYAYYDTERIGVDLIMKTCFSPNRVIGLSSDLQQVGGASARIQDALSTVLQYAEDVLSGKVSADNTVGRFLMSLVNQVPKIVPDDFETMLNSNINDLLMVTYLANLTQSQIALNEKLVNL
ATP synthase F(1) complex subunit alpha, mitochondrial (Homo sapiens), sequence (P25705 whole entry, one chain of several): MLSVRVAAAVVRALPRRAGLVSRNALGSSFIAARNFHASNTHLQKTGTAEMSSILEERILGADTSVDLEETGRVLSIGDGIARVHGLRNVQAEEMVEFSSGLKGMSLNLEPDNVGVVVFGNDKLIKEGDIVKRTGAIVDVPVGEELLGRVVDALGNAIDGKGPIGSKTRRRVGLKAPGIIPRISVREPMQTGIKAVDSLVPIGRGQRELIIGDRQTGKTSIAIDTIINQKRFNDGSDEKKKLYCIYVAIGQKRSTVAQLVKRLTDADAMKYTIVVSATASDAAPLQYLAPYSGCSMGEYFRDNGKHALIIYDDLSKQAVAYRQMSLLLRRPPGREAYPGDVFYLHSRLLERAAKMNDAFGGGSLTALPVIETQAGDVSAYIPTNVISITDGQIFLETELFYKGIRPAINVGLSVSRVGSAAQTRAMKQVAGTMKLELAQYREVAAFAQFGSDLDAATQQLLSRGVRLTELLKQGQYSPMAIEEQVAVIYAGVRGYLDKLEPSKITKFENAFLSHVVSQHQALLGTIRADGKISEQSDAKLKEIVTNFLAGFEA
Heat shock-related 70 kDa protein 2 (Homo sapiens), sequence (P54652 whole entry): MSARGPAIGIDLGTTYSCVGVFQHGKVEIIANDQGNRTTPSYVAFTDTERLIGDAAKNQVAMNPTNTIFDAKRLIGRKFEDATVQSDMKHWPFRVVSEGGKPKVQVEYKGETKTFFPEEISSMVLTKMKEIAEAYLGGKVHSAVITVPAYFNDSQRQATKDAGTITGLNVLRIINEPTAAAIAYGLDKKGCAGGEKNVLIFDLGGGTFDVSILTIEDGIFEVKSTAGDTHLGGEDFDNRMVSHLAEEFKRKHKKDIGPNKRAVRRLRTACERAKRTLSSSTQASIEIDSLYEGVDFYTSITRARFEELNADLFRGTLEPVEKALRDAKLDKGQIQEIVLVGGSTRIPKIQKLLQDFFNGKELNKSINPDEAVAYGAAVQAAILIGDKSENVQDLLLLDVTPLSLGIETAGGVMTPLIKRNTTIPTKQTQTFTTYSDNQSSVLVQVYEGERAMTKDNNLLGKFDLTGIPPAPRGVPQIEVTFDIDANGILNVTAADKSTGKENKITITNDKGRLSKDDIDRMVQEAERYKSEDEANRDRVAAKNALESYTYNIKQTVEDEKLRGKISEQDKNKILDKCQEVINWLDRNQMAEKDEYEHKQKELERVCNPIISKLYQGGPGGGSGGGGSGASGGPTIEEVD
ATP synthase F(1) complex subunit beta, mitochondrial (Homo sapiens), sequence (P06576 whole entry, one chain of several): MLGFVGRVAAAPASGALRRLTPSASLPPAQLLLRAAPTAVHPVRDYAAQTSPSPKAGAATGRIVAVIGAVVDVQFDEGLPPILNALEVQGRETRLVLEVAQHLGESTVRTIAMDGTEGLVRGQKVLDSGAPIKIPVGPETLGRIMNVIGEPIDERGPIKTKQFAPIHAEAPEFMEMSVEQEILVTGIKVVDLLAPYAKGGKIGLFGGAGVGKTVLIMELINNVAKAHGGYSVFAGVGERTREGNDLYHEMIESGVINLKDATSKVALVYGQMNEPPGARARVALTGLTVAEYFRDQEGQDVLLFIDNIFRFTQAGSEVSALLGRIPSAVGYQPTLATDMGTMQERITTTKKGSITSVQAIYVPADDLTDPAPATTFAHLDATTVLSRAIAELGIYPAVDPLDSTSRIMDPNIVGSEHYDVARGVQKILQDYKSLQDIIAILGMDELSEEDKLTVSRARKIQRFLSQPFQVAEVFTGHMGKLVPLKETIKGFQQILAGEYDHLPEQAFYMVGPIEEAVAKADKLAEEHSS
RuvB-like 2 (Homo sapiens), sequence (Q9Y230 whole entry): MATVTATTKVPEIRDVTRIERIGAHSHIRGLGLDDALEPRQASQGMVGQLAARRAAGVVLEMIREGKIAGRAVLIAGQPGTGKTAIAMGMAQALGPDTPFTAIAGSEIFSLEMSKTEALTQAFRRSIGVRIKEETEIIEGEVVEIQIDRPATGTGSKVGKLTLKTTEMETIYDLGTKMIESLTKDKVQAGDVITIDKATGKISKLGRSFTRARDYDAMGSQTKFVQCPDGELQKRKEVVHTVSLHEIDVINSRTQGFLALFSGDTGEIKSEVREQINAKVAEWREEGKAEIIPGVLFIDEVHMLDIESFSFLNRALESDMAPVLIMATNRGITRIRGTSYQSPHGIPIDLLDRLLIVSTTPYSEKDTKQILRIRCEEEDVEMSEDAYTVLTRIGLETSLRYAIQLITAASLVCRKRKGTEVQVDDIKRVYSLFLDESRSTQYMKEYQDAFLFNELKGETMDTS
Casein kinase II, sequence (P67870 whole entry): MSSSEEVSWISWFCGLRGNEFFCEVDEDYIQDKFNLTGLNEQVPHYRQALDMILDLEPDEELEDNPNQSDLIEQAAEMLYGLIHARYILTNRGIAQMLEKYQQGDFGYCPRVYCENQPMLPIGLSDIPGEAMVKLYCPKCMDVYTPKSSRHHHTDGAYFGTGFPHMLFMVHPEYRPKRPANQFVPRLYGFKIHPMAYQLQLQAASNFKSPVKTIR
Casein kinase II, sequence (P68400 whole entry): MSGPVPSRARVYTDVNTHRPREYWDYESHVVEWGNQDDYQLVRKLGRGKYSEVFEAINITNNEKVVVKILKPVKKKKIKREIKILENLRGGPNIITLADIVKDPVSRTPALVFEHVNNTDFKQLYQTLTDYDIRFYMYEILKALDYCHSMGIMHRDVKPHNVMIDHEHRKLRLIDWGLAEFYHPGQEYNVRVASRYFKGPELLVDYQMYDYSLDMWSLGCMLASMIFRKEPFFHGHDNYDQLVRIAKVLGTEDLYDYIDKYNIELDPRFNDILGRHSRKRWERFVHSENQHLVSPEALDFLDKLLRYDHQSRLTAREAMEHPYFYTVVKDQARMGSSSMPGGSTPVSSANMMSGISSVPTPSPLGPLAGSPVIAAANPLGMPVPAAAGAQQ
Casein kinase II, sequence (P19784 whole entry): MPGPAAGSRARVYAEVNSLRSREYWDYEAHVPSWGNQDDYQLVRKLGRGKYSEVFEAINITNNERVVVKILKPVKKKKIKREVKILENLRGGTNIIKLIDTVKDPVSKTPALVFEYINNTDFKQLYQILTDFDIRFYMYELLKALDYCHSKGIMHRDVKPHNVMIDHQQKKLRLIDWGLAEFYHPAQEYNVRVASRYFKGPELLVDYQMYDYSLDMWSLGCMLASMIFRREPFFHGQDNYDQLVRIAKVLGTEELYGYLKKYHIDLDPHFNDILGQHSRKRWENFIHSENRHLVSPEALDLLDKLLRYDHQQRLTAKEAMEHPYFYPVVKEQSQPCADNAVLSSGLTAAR

**Q.** How did the IC50 (Casein kinase II) turn out when O=C(CCCC[C@@H]1SC[C@@H]2NC(=O)N[C@@H]21)NCCOCCOCCNC(=O)COc1cc(O)c2c(=O)c(O)c(-c3ccc(O)c(O)c3)oc2c1 was run?
**A.** 3.2 µM

**Q.** And the Activity [1]?
**A.** Active

**Q.** And the Activity [2]?
**A.** Active

**Q.** What about the Activity [3] of the same compound?
**A.** Active

**Q.** What about the Activity [4] of the same compound?
**A.** Active

**Q.** And the Activity [5]?
**A.** Active

**Q.** What about the Activity [6] of the same compound?
**A.** Active

**Q.** What about the Activity [7] of the same compound?
**A.** Active

**Q.** And the Activity [8]?
**A.** Active

**Q.** And the Activity [9]?
**A.** Active

**Q.** And the Activity [10]?
**A.** Active

**Q.** And the Activity [11]?
**A.** Active

**Q.** And the Activity [12]?
**A.** Active
